Source: ChEMBL document CHEMBL1142504, “Influence of 6- or 8-substitution on the antiviral activity of 3-arylalkylthiomethylimidazo[1,2-a]pyridine against human cytomegalovirus (CMV) and varicella-zoster virus (VZV): part II” (Bioorg Med Chem, 2008)
Values after ≈ are worked out from the molar mass of the structure shown.

Experiments:
Human betaherpesvirus 5 [1] = experiment: Antiviral activity against human cytomegalovirus AD169 in HEL cells assessed as inhibition of viral cytopathicity; format: functional, organism-based; settings: Human betaherpesvirus 5, AD169, HEL
Outline: (§1)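 Confluent HEL cell cultures were inoculated with 100 PFU of HCMV. After 2 h adsorption, residual virus was removed and cells were incubated with varying concentrations of test compound. Viral cytopathicity was scored when it reached completion in the untreated virus-infected controls, and the EC50 was taken from this read-out.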

Human betaherpesvirus 5 [2] = experiment: Antiviral activity against human cytomegalovirus Davis in HEL cells assessed as inhibition of viral cytopathicity; format: functional, organism-based; settings: Human betaherpesvirus 5, Davis; outline: as §1
Human alphaherpesvirus 3 [3] = experiment: Antiviral activity against thymidine kinase expressing Varicella-Zoster virus Oka in HEL cells assessed as inhibition of viral cytopathicity; format: functional, organism-based; settings: Human alphaherpesvirus 3, Oka
Outline: (§2)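 VZV input was 20 PFU per HEL cell culture. Cultures were incubated with test compound for 5 days at 37 °C under 5% CO2, then fixed and stained. Viral plaque formation was counted against the untreated control to give the EC50.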

Human alphaherpesvirus 3 [4] = experiment: Antiviral activity against thymidine kinase deficient Varicella-Zoster virus 07/1 in HEL cells assessed as inhibition of viral cytopathicity; format: functional, organism-based; settings: Human alphaherpesvirus 3, HEL; outline: as §2
[5] = Cytotoxicity against HEL cells assessed as reduction of growth after 3 days; format: cell-based; settings: human
Outline: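 HEL cell suspensions were added to wells holding varying concentrations of test compound. Plates were incubated 3 days at 37 °C in a humidified CO2 incubator, and viable cells were counted with a Coulter Counter. CC50 is the concentration that reduced viable cell number by 50%.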

[6] = Cytotoxicity against HEL cells assessed as morphological alteration after 3 days; format: cell-based; settings: human
Outline: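 HEL cell cultures were examined by microscope. Cytotoxicity was recorded as the minimum cytotoxic concentration (MCC), meaning the lowest compound concentration that caused a detectable alteration of cell morphology.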

SMILES | EC50 (Human betaherpesvirus 5 [1]) [µg/mL] | EC50 (Human betaherpesvirus 5 [2]) [µg/mL] | EC50 (Human alphaherpesvirus 3 [3]) [µg/mL] | EC50 (Human alphaherpesvirus 3 [4]) [µg/mL] | CC50 at 72 h [5] [µg/mL] | MCC at 72 h [6] [µg/mL]
Cc1cc(-c2ccco2)c2ncc(CSCCc3ccccc3)n2c1 | 2.5 (≈ 7.17 µM) | 2.7 (≈ 7.75 µM) | 6.6 (≈ 18.9 µM) | 7.9 (≈ 22.7 µM) | 41 (≈ 118 µM) | 100
Cc1cc(-c2ccoc2)c2ncc(CSCCc3ccccc3)n2c1 | 1.8 (≈ 5.17 µM) | 1.3 (≈ 3.73 µM) | 20 (≈ 57.4 µM) | > 20 | 64 (≈ 184 µM) | 100
Cc1cc(-c2ccsc2)c2ncc(CSCc3ccccc3)n2c1 | 4 (≈ 11.4 µM) | 2.1 (≈ 5.99 µM) | 7.3 (≈ 20.8 µM) | 6.5 (≈ 18.5 µM) | 100 (≈ 285 µM) | 100
Cc1cc(-c2ccc3[nH]ccc3c2)cn2c(CSCCc3ccccc3)cnc12 | > 20 | > 4 |  |  | 26 (≈ 65.4 µM) | ≥ 20
Cc1cc(-n2ccnc2)c2ncc(CSCCc3ccccc3)n2c1 | 3.1 (≈ 8.9 µM) | 2.3 (≈ 6.6 µM) | > 4 | > 4 | 10 (≈ 28.7 µM) | 20
C=Cc1ccc(-c2cc(C)c3ncc(CSCCc4ccccc4)n3c2)cc1 | > 4 | 2.9 (≈ 7.54 µM) |  |  | 14 (≈ 36.4 µM) | 20
Cc1cc(-c2ccsc2)cn2c(CSCc3ccccc3)cnc12 | > 0.8 | 0.8 (≈ 2.28 µM) | > 0.8 | > 0.8 | 9.4 (≈ 26.8 µM) | 4
C=Cc1ccc(-c2cc(C)c3ncc(CSCc4ccccc4)n3c2)cc1 | > 100 | 30 (≈ 81 µM) |  |  | 59 (≈ 159 µM) | ≥ 100
Cc1cc(-n2cccc2)c2ncc(CSCc3ccccc3)n2c1 | 6.3 (≈ 18.9 µM) | 2.9 (≈ 8.7 µM) | 2.2 (≈ 6.6 µM) | 1.8 (≈ 5.4 µM) | 15 (≈ 45 µM) | 100
Cc1cc(-n2ccc3cccnc32)c2ncc(CSCCc3ccccc3)n2c1 | 4 (≈ 10 µM) | 1.8 (≈ 4.52 µM) | 6.6 (≈ 16.6 µM) | 14 (≈ 35.1 µM) | > 100 | 100
Cc1cc(-n2cccc2)c2ncc(CSCCc3ccccc3)n2c1 | 1.8 (≈ 5.18 µM) | 1.8 (≈ 5.18 µM) | > 20 | > 20 | 26 (≈ 74.8 µM) | 100
Cc1cc(Sc2ccc(Cl)cc2)c2ncc(CSCCc3ccccc3)n2c1 | > 0.8 | > 0.8 | > 0.8 | > 0.8 | 100 (≈ 235 µM) | 4
Cc1cc(Sc2ccc(O)cc2)c2ncc(CSCCc3ccccc3)n2c1 | > 0.8 | 0.8 (≈ 1.97 µM) | 58 (≈ 143 µM) | 2.9 (≈ 7.13 µM) | 79 (≈ 194 µM) | > 100
Cc1cc(N2CCCC2)c2ncc(CSCc3ccccc3)n2c1 | 10 (≈ 29.6 µM) | 5.2 (≈ 15.4 µM) | 17.7 (≈ 52.4 µM) | > 4 | 52 (≈ 154 µM) | ≥ 20
Cc1cc(Sc2ccc(Cl)cc2)cn2c(CSCCc3ccccc3)cnc12 | > 4 | > 4 | > 4 | > 4 | 14 (≈ 32.9 µM) | 20
Cc1cc(Sc2ccc(O)cc2)cn2c(CSCCc3ccccc3)cnc12 | > 0.8 | 0.8 (≈ 1.97 µM) | > 0.8 | > 0.8 | 100 (≈ 246 µM) | 4
Cc1cc(-n2ccc3ccccc32)c2ncc(CSCCc3ccccc3)n2c1 | 20 (≈ 50.3 µM) | 10.5 (≈ 26.4 µM) | > 20 | > 20 | > 100 | 100
Nc1nc2c(ncn2COCCO)c(=O)[nH]1 [ACYCLOVIR] |  |  | 0.24 (≈ 1.07 µM) | 13 (≈ 57.7 µM) | 137 (≈ 608 µM) | > 400
O=c1[nH]c(=O)n([C@H]2C[C@H](O)[C@@H](CO)O2)cc1/C=C/Br [BRIVUDINE] |  |  | 0.0037 (≈ 0.0111 µM) | > 50 | 122 (≈ 366 µM) | 400
Nc1ccn(C[C@@H](CO)OCP(=O)(O)O)c(=O)n1 [CIDOFOVIR] |  |  |  |  |  | ≥ 100

Further lines, with some results ahead:

EC50 (Human betaherpesvirus 5 [1]) [µg/mL] | EC50 (Human betaherpesvirus 5 [2]) [µg/mL] | EC50 (Human alphaherpesvirus 3 [3]) [µg/mL] | EC50 (Human alphaherpesvirus 3 [4]) [µg/mL] | SMILES | CC50 at 72 h [5] [µg/mL] | MCC at 72 h [6] [µg/mL]
> 20 | > 20 | > 20 | > 20 | Cc1cc(N2CCOCC2)cn2c(CSCCc3ccccc3)cnc12 | 45 (≈ 122 µM) | 100
> 4 | 8.2 (≈ 22.3 µM) | 53.6 (≈ 146 µM) | 36.6 (≈ 99.6 µM) | Cc1cc(N2CCOCC2)c2ncc(CSCCc3ccccc3)n2c1 | 49 (≈ 133 µM) | > 100
> 20 | 20 (≈ 56.9 µM) | 35.7 (≈ 102 µM) | > 20 | Cc1cc(N2CCCC2)c2ncc(CSCCc3ccccc3)n2c1 | > 100 | > 100
8.9 (≈ 25.5 µM) | 6.8 (≈ 19.5 µM) | 10.7 (≈ 30.7 µM) | 11.4 (≈ 32.7 µM) | Cc1cc(-n2ccnc2)cn2c(CSCCc3ccccc3)cnc12 | 23 (≈ 66 µM) | 100
2 (≈ 5.02 µM) | 1.4 (≈ 3.51 µM) | > 4 | > 4 | Cc1cc(-n2ccc3cccnc32)cn2c(CSCCc3ccccc3)cnc12 | 16 (≈ 40.1 µM) | 20
8.9 (≈ 29 µM) | 8.9 (≈ 29 µM) | > 4 | > 4 | Cc1cc(C#N)cn2c(CSCCc3ccccc3)cnc12 | 14 (≈ 45.5 µM) | 20
1.8 (≈ 4.44 µM) | 1.8 (≈ 4.44 µM) | > 4 | 2.2 (≈ 5.42 µM) | Cc1cc(Sc2ccc(N)cc2)cn2c(CSCCc3ccccc3)cnc12 | 23 (≈ 56.7 µM) | 20
2.2 (≈ 7.16 µM) | 2 (≈ 6.51 µM) | 16.4 (≈ 53.3 µM) | > 4 | Cc1cc(C#N)c2ncc(CSCCc3ccccc3)n2c1 | > 100 | ≥ 20
> 0.8 | 0.27 (≈ 0.775 µM) | 2.4 (≈ 6.89 µM) | > 0.8 | Cc1cc(-c2ccoc2)cn2c(CSCCc3ccccc3)cnc12 | 12 (≈ 34.4 µM) | > 4
> 20 | > 4 | > 4 | > 4 | Cc1cc(N2CCN(C)CC2)cn2c(CSCCc3ccccc3)cnc12 | 32 (≈ 84.1 µM) | 20
> 0.8 | 1.3 (≈ 3.74 µM) | > 4 | > 0.8 | Cc1cc(-n2cccc2)cn2c(CSCCc3ccccc3)cnc12 | 11 (≈ 31.7 µM) | ≥ 4
1.6 (≈ 4.8 µM) | 1.3 (≈ 3.9 µM) | > 4 | 2.1 (≈ 6.3 µM) | Cc1cc(-n2cccc2)cn2c(CSCc3ccccc3)cnc12 | 17 (≈ 51 µM) | 20
> 4 | > 4 | > 4 | > 4 | Cc1cc(N2CCCC2=O)c2ncc(CSCCc3ccccc3)n2c1 | 25 (≈ 68.4 µM) | 20
> 4 | 1.8 (≈ 4.53 µM) | > 20 | > 4 | Cc1cc(-n2ccc3ccccc32)cn2c(CSCCc3ccccc3)cnc12 | 18 (≈ 45.3 µM) | > 20
4 (≈ 11.4 µM) | 2 (≈ 5.69 µM) | > 4 | > 4 | Cc1cc(N2CCCC2)cn2c(CSCCc3ccccc3)cnc12 | 12 (≈ 34.1 µM) | 20
> 20 | > 20 | > 100 | > 20 | Cc1cc(N2CCCC2=O)cn2c(CSCCc3ccccc3)cnc12 | 89 (≈ 244 µM) | > 100
> 0.8 | > 0.8 | > 4 | > 0.8 | Cc1cc(-c2ccco2)cn2c(CSCCc3ccccc3)cnc12 | 40 (≈ 115 µM) | > 4
12.6 (≈ 32.6 µM) | 6 (≈ 15.5 µM) |  |  | Cc1cc(-c2ccc(C=O)cc2)cn2c(CSCCc3ccccc3)cnc12 | 9.4 (≈ 24.3 µM) | 100
